Results on 17 molecules are retold here after ChEMBL document CHEMBL3997787, “New pyridazinone-4-carboxamides as new cannabinoid receptor type-2 inverse agonists: Synthesis, pharmacological data and molecular docking” (Eur J Med Chem, 2017).

In assay [1] the target is T1, Cannabinoid receptor 1 (Homo sapiens, UniProt P21554). The assay can be described thus: Displacement of [3H]CP55940 from human CB1 receptor expressed in HEK293 EBNA cell membranes at 4 uM after 90 mins by liquid scintillation and luminescence counting method relative to control. The procedure, abridged:
(§1)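 Single-concentration screen (4 µM) on transfected-cell membranes with human CB1R (about 8 µg/well, 0.1 nM [³H]CP,55-940, pH 7.4 Tris/MgCl₂/EDTA/0.5 mg/mL BSA) or CB2R (1.33 µg/well, 0.15 nM radioligand, pH 7.5 Tris/MgCl₂/EGTA/1 mg/mL BSA). Incubated 90 min at 30 °C. Nonspecific binding defined with 10 µM WIN 55,212-2; 100% binding taken without compound. Filtered through PEI-soaked GF/C filters and counted.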
(In general: Loss of bound radioactivity is the signal in a displacement assay; it reports binding, not function.)

Assay [2] has as its target T2, Cannabinoid receptor 2 (Homo sapiens, UniProt P34972). The assay can be described thus: Displacement of [3H]CP55940 from human CB2 receptor expressed in HEK293 EBNA cell membranes at 4 uM after 90 mins by liquid scintillation and luminescence counting method relative to control. The procedure, abridged:
as §1

The target of assay [3] is T1, Cannabinoid receptor 1. In words: Displacement of [3H]CP55940 from human CB1 receptor expressed in HEK293 EBNA cell membranes after 90 mins by liquid scintillation and luminescence counting method.
For assay [4], the target named is T2, Cannabinoid receptor 2. The assay can be described thus: Displacement of [3H]CP55940 from human CB2 receptor expressed in HEK293 EBNA cell membranes after 90 mins by liquid scintillation and luminescence counting method.
Assay [5] is filed under the species Homo sapiens. In words: Selectivity ratio of Ki for human CB1 receptor to Ki for human CB2 receptor.
Assay [6] addresses T2, Cannabinoid receptor 2. In words: Inverse agonist activity at human CB2 receptor expressed in HEK293 EBNA cell membranes after 30 mins by [35S]-GTPgammaS binding assay. Format: functional. In a few lines: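 Saponin-permeabilized CB2R membranes (5 µg/well) with 0.3 nM [35S]-GTPγS and 10 µM GDP in 20 mM HEPES, 100 mM NaCl, 10 mM MgCl₂, pH 7.4. Compounds at 10⁻¹² to 10⁻⁵ M, 30 min at 30 °C; nonspecific signal with 10 µM GTPγS. Filtered, washed with 10 mM sodium phosphate and counted. IC50 and Emax from curve fitting, mean ± SEM of at least three triplicate experiments.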

T1 sequence (P21554 whole entry): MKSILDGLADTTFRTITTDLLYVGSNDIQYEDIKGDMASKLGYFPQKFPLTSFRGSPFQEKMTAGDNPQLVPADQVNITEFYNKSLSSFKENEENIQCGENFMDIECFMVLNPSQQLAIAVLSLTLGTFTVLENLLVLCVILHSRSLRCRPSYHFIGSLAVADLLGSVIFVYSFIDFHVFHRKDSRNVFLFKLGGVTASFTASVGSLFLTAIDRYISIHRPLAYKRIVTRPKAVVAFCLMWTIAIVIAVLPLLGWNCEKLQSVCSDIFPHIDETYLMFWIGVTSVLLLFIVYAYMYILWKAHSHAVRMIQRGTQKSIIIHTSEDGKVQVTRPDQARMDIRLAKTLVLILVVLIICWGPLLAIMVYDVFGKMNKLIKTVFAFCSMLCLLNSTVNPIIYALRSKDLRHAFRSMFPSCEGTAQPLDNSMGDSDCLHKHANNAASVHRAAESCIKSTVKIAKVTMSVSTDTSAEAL
T2 sequence (P34972 whole entry): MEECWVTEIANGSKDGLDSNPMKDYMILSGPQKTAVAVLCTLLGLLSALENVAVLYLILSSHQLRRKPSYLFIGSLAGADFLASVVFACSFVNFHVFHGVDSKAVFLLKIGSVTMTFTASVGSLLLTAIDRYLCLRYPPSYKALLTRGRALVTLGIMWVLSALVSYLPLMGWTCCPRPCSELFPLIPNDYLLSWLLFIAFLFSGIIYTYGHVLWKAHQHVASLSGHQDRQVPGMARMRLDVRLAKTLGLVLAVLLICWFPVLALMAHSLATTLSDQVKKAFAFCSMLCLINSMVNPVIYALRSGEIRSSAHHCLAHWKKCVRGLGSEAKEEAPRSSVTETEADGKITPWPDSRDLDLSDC

Broadly, the inhibition is the share of the control response that was lost under treatment. A low value points to a weak effect. Usually Ki stands for a dissociation constant, usually derived from enzyme kinetics or from competition with a known ligand. For the molecule `O=C(NC1CCCCC1)c1cc(-c2ccccc2)nn(Cc2ccc(F)cc2)c1=O`, the inhibition in assay [1] and in assay [2] was over 70% each time. For the same molecule, the Ki in assay [3] (read-out: Ki) was 467 nM; in assay [4] (read-out: Ki) it was 44 nM. The Ratio Ki in assay [5] is 11.
Regarding `Cc1ccc(Cn2nc(-c3ccc(Cl)c(C)c3)cc(C(=O)NC3CCCCC3)c2=O)cc1`, the inhibition in assay [1] and in assay [2] was over 70% throughout. Further, the Ki in assay [3] (read-out: Ki) was over 4000 nM; in assay [4] (read-out: Ki), 240 nM. Moreover, in assay [5], the Ratio Ki was over 16.6.
For the molecule `C[C@H]1CC[C@H](NC(=O)c2cc(-c3ccccc3)nn(Cc3ccc(F)cc3)c2=O)CC1`, the inhibition in assay [1] and in assay [2] was over 70% each time. In addition, the Ki in assay [3] (read-out: Ki) worked out at 322 nM; in assay [4] (read-out: Ki), 66 nM. In assay [5], the Ratio Ki was 5.
Consider `O=C(NC12CC3CC(CC(C3)C1)C2)c1cc(-c2ccccc2)nn(Cc2ccc(F)cc2)c1=O`, for which the Ki result in assay [3] (hek293) and in assay [4] (hek293) was “Nd(Insoluble)” throughout.
In general, Emax refers to the greatest response seen or fitted, relative to the assay's reference. In general, IC50 refers to the midpoint of a concentration-inhibition curve. Read a high IC50 as a need for much substance. For the molecule `C[C@H]1CC[C@@H](NC(=O)c2cc(-c3ccccc3)nn(Cc3ccc(F)cc3)c2=O)CC1`, the inhibition in assay [1] and in assay [2] was over 70% throughout. The results for the Ki in assay [3] (read-out: Ki) and in assay [4] (read-out: Ki) were 115 nM and 5.7 nM, respectively. Also, the Ratio Ki in assay [5] is 20. Further, the Emax in assay [6] was -65.7%. Besides, the IC50 in assay [6] came out at 35.2 nM.
As to `Cc1ccc(Cn2nc(-c3ccc(Cl)c(C)c3)cc(C(=O)NC34CC5CC(CC(C5)C3)C4)c2=O)cc1`, the Ki result in assay [3] (hek293) and in assay [4] (hek293) was “Nd(Insoluble)” each time.
For `Cc1cc(-c2cc(C(=O)NC3CCCCC3)c(=O)n(Cc3ccc(F)cc3)n2)ccc1Cl`, the inhibition in assay [1] and in assay [2] was over 70% in each case. In addition, the Ki in assay [3] (read-out: Ki) was over 4000 nM; in assay [4] (read-out: Ki), 4.7 nM. Moreover, the Ratio Ki in assay [5] was over 851. In addition, the Emax in assay [6] is -60.7%. The IC50 in assay [6] stood at 25.3 nM.
As for `Cc1cc(-c2cc(C(=O)N[C@@H]3C(C)(C)[C@@H]4CC[C@@]3(C)C4)c(=O)n(Cc3ccc(F)cc3)n2)ccc1Cl`, the inhibition in assay [1] and in assay [2] was over 70% in each case. Besides, the Ki in assay [3] (read-out: Ki) is over 4000 nM; in assay [4] (read-out: Ki) it was 2.6 nM. For the same molecule, the Ratio Ki in assay [5] is over 1540. Moreover, in assay [6], the Emax is -58.7%. The IC50 in assay [6] amounted to 51.2 nM.
With `Cc1ccc(Cn2nc(-c3ccc(Cl)c(C)c3)cc(C(=O)NC3CCCCCC3)c2=O)cc1`, the Ki result in assay [3] (hek293) and in assay [4] (hek293) was “Nd(Insoluble)” in each case.
Turning to `Cc1cc(-c2cc(C(=O)NC34CC5CC(CC(C5)C3)C4)c(=O)n(Cc3ccc(F)cc3)n2)ccc1Cl`, the inhibition in assay [1] and in assay [2] was over 70% throughout. Moreover, the Ki in assay [3] (read-out: Ki) is over 4000 nM; in assay [4] (read-out: Ki), 3.4 nM. In assay [5], the Ratio Ki is over 1180.
Turning to `O=C(NC1CCCCCC1)c1c2c(nn(Cc3ccc(F)cc3)c1=O)-c1ccccc1C2`, the inhibition in assay [1] and in assay [2] was over 70% in each case. The Ki in assay [3] (read-out: Ki) and in assay [4] (read-out: Ki) was over 4000 nM throughout.
Turning to `Cc1cc(-c2cc(C(=O)N[C@H]3CC[C@H](C)CC3)c(=O)n(Cc3ccc(F)cc3)n2)ccc1Cl`, the inhibition in assay [1] and in assay [2] was over 70% throughout. In addition, the Ki is over 4000 nM in assay [3] (read-out: Ki) and 9 nM in assay [4] (read-out: Ki). For the same molecule, in assay [5], the Ratio Ki was over 444.
In the case of `Cc1cc(-c2cc(C(=O)N[C@H]3CC[C@@H](C)CC3)c(=O)n(Cc3ccc(F)cc3)n2)ccc1Cl`, the inhibition in assay [1] and in assay [2] was over 70% each time. Also, the inhibition constant Ki in assay [3] (read-out: Ki) was over 4000 nM; in assay [4] (read-out: Ki) it was 2 nM. In assay [5], the Ratio Ki is over 2000. Further, the Emax in assay [6] was -43.8%. This molecule also yielded an IC50 in assay [6] of 20.7 nM.
`Cc1ccc(Cn2nc(C(=O)N[C@@H]3C(C)(C)[C@@H]4CC[C@@]3(C)C4)cc2-c2ccc(Cl)c(C)c2)cc1`: in assay [6], the Emax is -63.2%.
Consider `Cc1cc(-c2cc(C(=O)NCCN3CCOCC3)c(=O)n(Cc3ccc(F)cc3)n2)ccc1Cl`, for which the inhibition in assay [1] and in assay [2] was over 70% each time. In addition, the figures for the Ki in assay [3] (read-out: Ki) and in assay [4] (read-out: Ki) were over 4000 nM and 311 nM, respectively. For the same molecule, the Ratio Ki in assay [5] was over 12.9.
As to `O=C(NC1CCCCCC1)c1cc(-c2ccccc2)nn(Cc2ccc(F)cc2)c1=O`, the inhibition in assay [1] and in assay [2] was over 70% in each case. For the same molecule, the Ki stood at 33 nM in assay [3] (read-out: Ki) and 16 nM in assay [4] (read-out: Ki). Moreover, the Ratio Ki in assay [5] was determined as 2.
Consider `Cc1cc(-c2cc(C(=O)NC3CCCCCC3)c(=O)n(Cc3ccc(F)cc3)n2)ccc1Cl`, for which the inhibition in assay [1] and in assay [2] was over 70% throughout. Also, the figures for the Ki in assay [3] (read-out: Ki) and in assay [4] (read-out: Ki) were over 4000 nM and 4.9 nM, respectively. The Ratio Ki in assay [5] was over 816.
